ChEMBL document CHEMBL4020752, “Synthesis and biological activity of new phthalimides as potential anti-inflammatory agents” (Bioorg Med Chem, 2017)
≈ marks a conversion by molar mass, not a printed value. Calls of active or inactive are those of the source. No cut-off for these calls is given here.

Tests used:
[1] = system: RAW264.7; experiment: Anti-inflammatory activity in mouse RAW264.7 cells assessed as inhibition of LPS-induced NO production by measuring remaining NO level at 20 ug/ml after 22 hrs by Griess assay relative to control; type: functional
Method in brief: (§1)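 RAW 264.7 cells seeded at 2×10^5/well, grown 24 h at 37 °C in 5% CO2, washed twice with PBS, given fresh medium, then exposed to LPS 1 µg/mL with or without test compound for 22 h. Nitrite in the medium read by Griess reagent at 540 nm against a sodium nitrite standard curve. IC50 obtained by nonlinear regression of % inhibition vs concentration. Means ± SD of three independent experiments.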

[2] = system: RAW264.7; experiment: Anti-inflammatory activity in mouse RAW264.7 cells assessed as inhibition of LPS-induced NO production by measuring […] level at 20 ug/ml after 22 hrs by Griess assay (reference value: 25.31 uM); type: functional; method in brief: as §1
[3] = system: RAW264.7; experiment: Downregulation of IKKbeta level in LPS-stimulated mouse RAW264.7 cells up to 20 ug/ml preincubated with cells followed by LPS stimulation for 16 hrs by Western blot analysis; type: functional, cell-based
Method in brief: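 RAW 264.7 cells pretreated with a range of compound concentrations, then stimulated with LPS 1 µg/mL for 16 h. IKK protein analysed by western blotting.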

[4] = system: RAW264.7; experiment: Downregulation of IFN-beta mRNA level in LPS-stimulated mouse RAW264.7 cells up to 20 ug/ml preincubated with cells followed by LPS stimulation for 4 hrs by RT-PCR method; type: functional, cell-based
Method in brief: (§2)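 Cells pretreated with compound for 30 min, then stimulated with LPS 1 µg/mL for 4 h. Total RNA extracted and cytokine mRNA measured by real-time PCR. Means ± SD of triplicate tests.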

[5] = species on record: Mus musculus; experiment: Inhibition of NF-kB transcriptional activity in LPS-stimulated mouse RAW264.7 cells up to 20 ug/ml preincubated for 2 hrs followed by LPS stimulation for 16 hrs by SEAP reporter gene assay
Method in brief: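 RAW-SEAP cells cultured 24 h, pretreated with compound for 2 h, then given LPS 1 µg/mL for 16 h. Supernatants heated at 65 °C for 5 min and reacted with buffer (2 M diethanolamine, 1 mM MgCl2, 500 µM MUP) in the dark at 37 °C for 1 h. Fluorescence read at ex 360/em 449 nm, normalized to protein, expressed relative to vehicle control without LPS.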

[6] = system: RAW264.7; experiment: Downregulation of LPS-stimulated TNF-alpha protein expression level in mouse RAW264.7 cells up to 20 ug/ml preincubated for 30 mins followed by LPS stimulation for 4 hrs by Western blot analysis; type: functional, cell-based
Method in brief: (§3)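 RAW 264.7 cells pretreated with a range of compound concentrations for 30 min, then stimulated with LPS 1 µg/mL for 4 h. Total protein extracted and cytokine levels analysed by western blotting.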

[7] = system: RAW264.7; experiment: Downregulation of LPS-stimulated IL-1beta mRNA expression level in mouse RAW264.7 cells preincubated for 30 mins followed by LPS stimulation for 4 hrs by RT-PCR method; type: functional, cell-based; method in brief: as §2
[8] = system: RAW264.7; experiment: Anti-inflammatory activity in mouse RAW264.7 cells assessed as inhibition of LPS-induced NO production after 22 hrs by Griess assay; type: functional, cell-based; method in brief: as §1
[9] = system: RAW264.7; experiment: Downregulation of LPS-stimulated iNOS protein expression level in mouse RAW264.7 cells preincubated for 30 mins followed by LPS stimulation for 16 hrs by Western blot analysis; type: functional, cell-based
Method in brief: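 Cells pretreated with a range of compound concentrations for 30 min, then stimulated with LPS 1 µg/mL for 16 h. iNOS protein analysed by western blot.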

[10] = molecular target: T1, Interferon regulatory factor 3 (Mus musculus) (UniProt P70671); experiment: Inhibition of LPS-stimulated IRF-3 phosphorylation at Ser-396 residue in mouse RAW264.7 cells up to 20 ug/ml preincubated for 30 mins followed by LPS stimulation for 30 mins by Western blot analysis; type: cell-based
T1 sequence (whole entry): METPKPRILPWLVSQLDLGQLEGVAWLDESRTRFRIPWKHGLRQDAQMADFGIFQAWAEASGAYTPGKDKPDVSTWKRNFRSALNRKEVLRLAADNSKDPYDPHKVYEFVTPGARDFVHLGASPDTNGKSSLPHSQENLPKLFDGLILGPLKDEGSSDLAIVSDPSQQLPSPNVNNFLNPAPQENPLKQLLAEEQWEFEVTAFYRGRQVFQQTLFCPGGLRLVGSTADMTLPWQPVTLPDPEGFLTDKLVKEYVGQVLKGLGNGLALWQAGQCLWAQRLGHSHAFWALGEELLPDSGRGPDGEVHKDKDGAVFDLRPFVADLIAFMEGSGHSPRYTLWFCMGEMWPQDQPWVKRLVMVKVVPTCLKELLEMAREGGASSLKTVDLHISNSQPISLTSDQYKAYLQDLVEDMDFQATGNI
Method in brief: (§4)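 Pretreatment with a range of compound concentrations for 30 min, then LPS 1 µg/mL for 30 min. IκBα, phospho-protein and related protein levels analysed by western blot.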

[11] = system: RAW264.7; experiment: Upregulation of HO-1 protein level in LPS-stimulated mouse RAW264.7 cells at 20 ug/ml preincubated for 30 mins followed by LPS stimulation for 16 hrs by Western blot method; type: functional, cell-based
Method in brief: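 RAW 264.7 cells pretreated with compound for 30 min, then stimulated with LPS 1 µg/mL for 16 h. HO-1 protein measured by western blotting.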

[12] = Cytotoxicity against mouse RAW264.7 cells assessed as survival at 40 ug/ml after 22 hrs by MTT assay relative to control; type: cell-based; settings: read-out: Survival
Method in brief: (§5)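 RAW 264.7 cells were grown in DMEM with 10% heat-inactivated FBS at 37 °C and 5% CO₂, then plated at 2×10^5 per well for 24 h. After washing, cells received 1 µg/mL LPS with or without compound (up to 40 µg/mL) for 22 h. After the Griess read, MTT (final 500 µg/mL) was added for 3 h at 37 °C. Formazan was dissolved in DMSO and read at 570 nm, giving % survival versus control.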

[13] = system: RAW264.7; experiment: Downregulation of LPS-stimulated iNOS mRNA expression level in mouse RAW264.7 cells preincubated for 30 mins followed by LPS stimulation for 4 hrs by RT-PCR method; type: functional, cell-based
[14] = system: RAW264.7; experiment: Downregulation of IkB-alpha level in LPS-stimulated mouse RAW264.7 cells up to 20 ug/ml preincubated with cells followed by LPS stimulation for 30 mins by Western blot analysis; type: functional, cell-based; method in brief: as §4
[15] = Cytotoxicity against mouse RAW264.7 cells assessed as survival up to 20 ug/ml after 22 hrs by MTT assay relative to control; type: cell-based; settings: read-out: Survival; method in brief: as §5
[16] = system: RAW264.7; experiment: Downregulation of LPS-stimulated IL-1beta protein expression level in mouse RAW264.7 cells up to 20 ug/ml preincubated for 30 mins followed by LPS stimulation for 4 hrs by Western blot analysis; type: functional, cell-based; method in brief: as §3
[17] = species on record: Mus musculus; experiment: Inhibition of IkB kinase in LPS-stimulated mouse RAW264.7 cells assessed as reduction in IkB-alpha phosphorylation up to 20 ug/ml preincubated with cells followed by LPS stimulation for 30 mins by Western blot analysis; method in brief: as §4
[18] = system: RAW264.7; experiment: Anti-inflammatory activity in mouse RAW264.7 cells assessed as inhibition of LPS-induced NO production by measuring […] level at 50 uM after 22 hrs by Griess assay (reference value: 25.31 uM); type: functional; method in brief: as §1
[19] = system: RAW264.7; experiment: Anti-inflammatory activity in mouse RAW264.7 cells assessed as inhibition of LPS-induced NO production by measuring remaining NO level at 50 uM after 22 hrs by Griess assay relative to control; type: functional; method in brief: as §1
[20] = system: RAW264.7; experiment: Anti-inflammatory activity in mouse RAW264.7 cells assessed as inhibition of LPS-induced NO production at 50 uM after 22 hrs by Griess assay relative to control; type: functional; settings: RAW264.7, 22 h; method in brief: as §1

Structure (SMILES): COc1cc(OC)c2c(c1)C(=O)N(CCOC(=O)CCl)C2=O
- Activity [1]: 48.9%
- Activity [2]: 12.14 µM

Structure (SMILES): CCCN1C(=O)c2cc(OC)cc(OC)c2C1=O
- Activity [1]: 93.5%
- Activity [2]: 23.24 µM

Structure (SMILES): CCCCN1C(=O)c2cc(O)cc(O)c2C1=O
- Activity [1]: 73.4%
- Activity [2]: 18.24 µM

Structure (SMILES): CCC(=O)OCCN1C(=O)c2cc(OC)cc(OC)c2C1=O
- Activity [1]: 101.9%
- Activity [2]: 25.31 µM

Structure (SMILES): COc1cc(OC)c2c(c1)C(=O)N(Cc1ccccc1F)C2=O
- Activity [1]: 75.9%
- Activity [2]: 18.87 µM

Structure (SMILES): CCCCCN1C(=O)c2cc(O)cc(O)c2C1=O
- Activity [1]: 45.5%
- Activity [2]: 11.3 µM

Structure (SMILES): COc1cc(OC)c2c(c1)C(=O)N(CCOC(C)=O)C2=O
- Activity [1]: 97.1%
- Activity [2]: 24.13 µM

Structure (SMILES): CCN1C(=O)c2cc(OC)cc(OC)c2C1=O
- Activity [1]: 43.5%
- Activity [2]: 10.81 µM

Structure (SMILES): CCCCCCN1C(=O)c2cc(OC)cc(OC)c2C1=O
- Activity [1]: 92.6%
- Activity [2]: 23.01 µM

Structure (SMILES): CCCCCCCN1C(=O)c2cc(O)cc(O)c2C1=O
- Activity [3]: Active
- Activity [4]: Active
- inhibition [5]: Active
- Activity [6]: Active
- Activity [7]: Dose-dependent effect
- Activity [1]: 2.9%
- inhibition [8]: Dose-dependent effect
- IC50 ([8]; RAW264.7, 22 h): 8.7 µg/mL (≈ 31.4 µM)
- Activity [9]: Dose-dependent effect
- inhibition [10]: Active
- Activity [11]: Active
- viability at 22 h, 40 ug/ml [12]: 17%
- Activity [13]: Dose-dependent effect
- Activity [14]: Active
- viability at 22 h [15]: > 95%
- Activity [2]: 0.72 µM
- Activity [16]: Active
- inhibition [17]: Active

Structure (SMILES): CCCCN1C(=O)c2cc(OC)cc(OC)c2C1=O
- Activity [1]: 79.3%
- Activity [2]: 19.7 µM

Structure (SMILES): CCN1C(=O)c2cc(O)cc(O)c2C1=O
- Activity [1]: 85%
- Activity [2]: 21.12 µM

Structure (SMILES): O=C1c2cc(O)cc(O)c2C(=O)N1Cc1ccc(Br)cc1
- Activity [1]: 32.4%
- Activity [2]: 8.04 µM

Structure (SMILES): CC1CCN=C(N)S1.Cl (centres undefined)
- Activity [18]: 0.5 µM
- Activity [19]: 2%
- inhibition at 50 µM [20]: 98%

Structure (SMILES): COc1cc(OC)c2c(c1)C(=O)N(CCO)C2=O
- Activity [1]: 99.8%
- Activity [2]: 24.8 µM

Structure (SMILES): CCCN1C(=O)c2cc(O)cc(O)c2C1=O
- Activity [1]: 83.3%
- Activity [2]: 20.71 µM

Structure (SMILES): O=C1c2cc(O)cc(O)c2C(=O)N1Cc1ccccc1F
- Activity [1]: 47.3%
- Activity [2]: 11.76 µM

Structure (SMILES): COc1cc(OC)c2c(c1)C(=O)N(Cc1ccccc1Br)C2=O
- Activity [1]: 83.7%
- Activity [2]: 20.79 µM

Structure (SMILES): O=C1c2cc(O)cc(O)c2C(=O)N1Cc1ccccc1Br
- Activity [1]: 38.8%
- Activity [2]: 9.65 µM

Structure (SMILES): CCCCCN1C(=O)c2cc(OC)cc(OC)c2C1=O
- Activity [1]: 74.8%
- Activity [2]: 18.6 µM

Structure (SMILES): Cc1cccc(CN2C(=O)c3cc(O)cc(O)c3C2=O)c1
- Activity [1]: 41.7%
- Activity [2]: 10.36 µM

Structure (SMILES): COc1cc(OC)c2c(c1)C(=O)N(C(C)C)C2=O
- Activity [1]: 97.9%
- Activity [2]: 24.34 µM

Structure (SMILES): COc1cc(OC)c2c(c1)C(=O)N(CC(C)C)C2=O
- Activity [1]: 86.3%
- Activity [2]: 21.45 µM

Structure (SMILES): CC(C)N1C(=O)c2cc(O)cc(O)c2C1=O
- Activity [1]: 82.4%
- Activity [2]: 20.47 µM

Structure (SMILES): COc1cc(OC)c2c(c1)C(=O)N(Cc1cccc(C)c1)C2=O
- Activity [1]: 74.2%
- Activity [2]: 18.43 µM

Structure (SMILES): CCCCCCCN1C(=O)c2cc(OC)cc(OC)c2C1=O
- Activity [1]: 84.5%
- Activity [2]: 20.99 µM

Structure (SMILES): O=C1c2cc(O)cc(O)c2C(=O)N1Cc1cccc(F)c1
- Activity [1]: 42.1%
- Activity [2]: 10.46 µM

Structure (SMILES): CC(C)CN1C(=O)c2cc(O)cc(O)c2C1=O
- Activity [1]: 84.8%
- Activity [2]: 21.07 µM

Structure (SMILES): CCCCCCN1C(=O)c2cc(O)cc(O)c2C1=O
- Activity [1]: 8%
- Activity [2]: 1.98 µM

Structure (SMILES): COc1cc(OC)c2c(c1)C(=O)N(Cc1ccc(Br)cc1)C2=O
- Activity [1]: 81.1%
- Activity [2]: 20.16 µM

Structure (SMILES): COc1cc(OC)c2c(c1)C(=O)N(Cc1cccc(F)c1)C2=O
- Activity [1]: 75.1%
- Activity [2]: 18.65 µM
